High-throughput results (PubChem)
The full list was thinned out, with hits kept by preference.
KDM4C inh: inhibitors of GASC-1 (KDM4C) histone demethylase, primary screen, biochemical, single concentration HTS. GST-KDM4C 2-372, H3K9me3 peptide, LANCE TR-FRET. inhibition, % at 12.5 µM. hit rate 0.15% among 96,000;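 active = mean replicate inhibition above about 25%, with at least 55% of replicates also reaching it, limit read from the data, passing the limit was not always enough; inconclusive = only one of those two conditions met; inactive = neither condition met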
Target sequence (Q9H3R0 2-372 limits assumed): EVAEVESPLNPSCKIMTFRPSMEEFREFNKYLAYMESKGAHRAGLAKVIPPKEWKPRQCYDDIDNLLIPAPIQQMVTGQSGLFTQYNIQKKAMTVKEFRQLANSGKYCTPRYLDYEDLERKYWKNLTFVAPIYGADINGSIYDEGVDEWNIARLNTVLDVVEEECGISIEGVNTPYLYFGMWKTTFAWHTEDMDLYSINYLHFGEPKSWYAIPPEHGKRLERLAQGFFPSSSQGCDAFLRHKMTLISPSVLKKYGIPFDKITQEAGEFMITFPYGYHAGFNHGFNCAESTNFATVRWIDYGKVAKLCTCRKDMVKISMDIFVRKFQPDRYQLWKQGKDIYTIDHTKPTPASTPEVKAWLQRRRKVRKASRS
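System: N-terminal GST-fused human GASC-1 (KDM4C) fragment, residues 2-372; amount: enzyme final amount 10 nM; incubation: reaction 30 min RT, detection step 1 h RT; medium: HEPES buffer, pH 7.5, plus ascorbate; technique: LANCE TR-FRET, Eu antibody, ULight-streptavidin, EDTA, ex 340 nm, em 618/671 nm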
IDH1 mut inh: inhibitors of IDH1 R132H reductase, primary screen, biochemical, plate reader, single point. Isocitrate dehydrogenase [NADP] cytoplasmic (Homo sapiens), O75874. diaphorase/resazurin fluorescence, 60 min. inhibition, % at 10 µM. hit rate 0.18% among 70,000; in the data active = inhibition above about 34%; inconclusive = no clear call, values can overlap the other calls; inactive = below about 11%;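 also: 0% = DMSO and 100% = no enzyme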
T cruzi growth-1: T. cruzi intracellular proliferation inhibitors, primary screen, cell-based, beta-gal Tulahuen parasites, NIH3T3 host, luminescence. AID 624255, 2012. hit rate 5.9% among 77,000. T. cruzi beta-gal in NIH3T3, GalScreen luminescence, 90 h. inhibition, % at 8.34 µM;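 active = mean inhibition above about 93%, with at least 55% of replicates each passing it, limit read from the data, passing the limit was not always enough; inconclusive = only one of those two conditions holds; inactive = neither condition holds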
T cruzi growth-2: T. cruzi intracellular proliferation inhibitors, confirmation, cell-based, NIH3T3 host, beta-gal parasite, luminescence, cherry-pick. T. cruzi beta-gal in NIH3T3, GalScreen luminescence, 90 h. hit rate 72% among 5,600. inhibition, % at 8.35 µM. shares compounds with T cruzi growth-1;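 active = mean replicate inhibition above about 95% and at least 55% of replicates individually reaching it, limit read from the data; inconclusive = only one of the two criteria is met; inactive = neither criterion is met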
T cruzi growth-3: inhibitors of intracellular T. cruzi replication, confirmation, NIH3T3 host cells, beta-gal parasites, cherry-pick, set 2 | shares compounds with T cruzi growth-1 | T. cruzi beta-gal in NIH3T3, GalScreen luminescence, 90 h | inhibition, % at 2.09 µM | hit rate 21% among 5,600 | AID 651740, 2012;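 active = mean inhibition above about 95%, with at least 55% of replicates also reaching it, limit read from the data; inconclusive = meets just one of the two conditions; inactive = meets neither condition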;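 also: plate controls were neutral control median for no effect and positive control median for full effect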
NIH3T3 tox: cytotoxicity in mouse NIH/3T3 fibroblasts, confirmation, cytotoxicity control for T. cruzi proliferation inhibitor project, cell-based, cherry-pick, single point | shares compounds with T cruzi growth-1 | NIH/3T3 viability, CellTiter-Glo ATP luminescence, 90 h | cytotoxicity (signal decrease), % at 8.35 µM | hit rate 14% among 5,600 | AID 651742, 2012;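 active = mean signal decrease across replicates above about 35% based on untreated-well scatter, with enough replicates individually passing, limit read from the data; inconclusive = no rule stated though some were filed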;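 also: 0% = median of neutral control wells and 100% = median of positive control wells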
NIH3T3 tox 2: NIH/3T3 fibroblast cytotoxicity, confirmation, cytotoxicity control, cell-based, cherry-pick, single point, set 2 | shares compounds with T cruzi growth-1 | NIH/3T3 viability, CellTiter-Glo ATP luminescence, 90 h | inhibition, % at 24.9 µM | hit rate 56% among 5,600;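 active = mean loss of cell viability signal at or above a set limit, and enough replicates individually reaching it; inconclusive = meets only the mean limit or only the replicate share; inactive = meets neither condition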;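 also: 0% = median of neutral control wells and 100% = median of positive control wells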
* marks the source's active call; other numbers are inactive results; ? = inconclusive; / = no result given.

SMILES | KDM4C inh | IDH1 mut inh | T cruzi growth-1 | T cruzi growth-2 | T cruzi growth-3 | NIH3T3 tox | NIH3T3 tox 2
N#C[C@H]1[C@@H](c2ccc(/C=C/c3ccccc3)cc2)[C@@H](CO)N1C(=O)C1CCCCC1 | -1.4 | / | 97.9* | 96.3* | ? | 14.9 | 90.2*
O=C(c1cccnc1)N1CC2(C1)[C@H](c1ccccc1)[C@H](CO)N2CC1CC1 | -0.8 | / | / | / | / | / | /
CN(C)C(=O)c1cccc(-c2ccc([C@@H]3[C@@H](C#N)N(C(=O)C4CCC4)[C@@H]3CO)cc2)c1 | -3.0 | / | 89.1 | / | / | / | /
C[C@@H]1CCCCO[C@H](CN(C)Cc2ccc3c(c2)OCO3)[C@H](C)CN([C@@H](C)CO)C(=O)c2cc(NC(=O)c3ccncc3)ccc2O1 | 1.3 | 0.4 | 112.2* | 15.5 | 5.4 | -4.0 | -38.2
CCCN(C)C[C@H]1Oc2cc(/C=C/c3ccccc3)ccc2S(=O)(=O)N([C@H](C)CO)C[C@@H]1C | -2.8 | -1.0 | / | / | / | / | /
O=C(Cn1ccc([N+](=O)[O-])n1)Nc1cc(Cl)cc(Cl)c1 | / | -0.1 | / | / | / | / | /
COc1ccc(S(=O)(=O)Nc2ccc3c(c2)CC(=O)N([C@H](C)CO)C[C@@H](C)[C@H](CN(C)Cc2ccc(C(F)(F)F)cc2)O3)cc1 | -0.1 | 1.7 | ? | 101.9* | 45.2 | 5.0 | 58.8*
COC(=O)CCSc1nc2sc3c(c2c(=O)n1-c1cccc(C)c1)CC(C)(C)OC3 | / | 1.9 | / | / | / | / | /
Cc1cc2nn(-c3ccccc3)nc2cc1NC(=O)C(C)(C)Oc1ccc(Cl)cc1 | / | -0.1 | / | / | / | / | /
COc1ccc(S(=O)(=O)N(C)CC(=O)Nc2cccc(SC)c2)cc1C | / | -0.5 | / | / | / | / | /
CN1c2ccc(-c3ccccc3)cc2[C@H]2[C@H](CCN2C(=O)c2ccncc2)[C@H]1CO | 1.5 | / | 102.7* | 107.4* | 48.3 | 17.6 | 10.6
COc1ccc(NC(=O)N(C)C[C@H]2OCCCC[C@@H](C)Oc3ccc(NC(=O)Nc4ccc(F)cc4)cc3C(=O)N([C@H](C)CO)C[C@H]2C)cc1 | -1.4 | / | 100.1* | 111.5* | 39.7 | -2.1 | -4.8
C[C@@H]1CCCCO[C@H](CN(C)S(=O)(=O)c2ccc(Cl)cc2)[C@@H](C)CN([C@@H](C)CO)C(=O)c2cc(NC(=O)NC3CCCCC3)ccc2O1 | 0.0 | / | 100.8* | 105.3* | 83.9 | 17.1 | 32.9*
C[C@@H]1CCCCO[C@H](CN(C)Cc2ccc(Cl)c(Cl)c2)[C@H](C)CN([C@@H](C)CO)C(=O)c2cc(NC(=O)Nc3ccccc3)ccc2O1 | -2.8 | 0.7 | 76.1 | / | / | / | /
C[C@H](CO)N1C[C@H](C)[C@@H](CN(C)C(=O)Nc2ccc(C(F)(F)F)cc2)OCCCC[C@H](C)Oc2ccc(NC(=O)Nc3ccc(C(F)(F)F)cc3)cc2C1=O | -0.7 | / | 112.0* | 112.2* | 109.2* | -7.6 | 0.7
COc1ccccc1-c1ccc([C@@H]2[C@H](CO)N3CCCCN(C(=O)NC4CCCC4)C[C@@H]23)cc1 | 0.3 | / | 54.0 | / | / | / | /
CCC(Sc1nnc2c3ccccc3n(C)c2n1)C(=O)Nc1cccc2ccccc12 (centres undefined) | / | -0.2 | / | / | / | / | /
COCC1OC(OC(C)(C)C2CCC3(C)C=C(C4CCC5C4(C)CC(O)C4OC(C(C)(C)OC6OC(CO)C(O)C(O)C6NC(C)=O)CCC45C)CCC3O2)C(NC(C)=O)C(O)C1O (centres undefined) | / | 0.2 | / | / | / | / | /
CO[C@@H](CN(C)C(=O)c1ccc2c(c1)OCO2)[C@H](C)CN([C@@H](C)CO)S(=O)(=O)c1ccc(F)cc1 | -0.8 | 0.2 | 59.4 | / | / | / | /
C[C@@H]1CCCCO[C@@H](CN(C)C(=O)Nc2cccc3ccccc23)[C@@H](C)CN([C@@H](C)CO)C(=O)c2cc(N(C)C)ccc2O1 | -1.9 | -0.1 | 56.7 | / | / | / | /
